{"source": "paper PMC10338367", "about": "(Heliyon, 2023)", "key": {"[1]": {"assay": "DPPH radical scavenging assay"}, "[2]": {"system": "A172 human glioblastoma cells", "assay": "WST cell viability assay, A172", "format": "cell-based", "outline": "(§1)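 Cells (MEM, 10% FBS, 37 °C, 5% CO₂) were seeded at 3 × 10³/well and pre-incubated 24 h. They were treated with test compound at 0.16, 0.8, 4, 20 or 100 μM for 24, 48 or 72 h, with DMSO as vehicle control. WST-1 was then added for 4 h at 37 °C and absorbance read at 516 nm (reference 600 nm). Viability was taken relative to untreated cells and IC50 read from dose-response curves at each time; ≥3 independent experiments.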"}, "[3]": {"system": "normal human astrocytes (NHA)", "assay": "WST cell viability assay, NHA", "format": "cell-based", "outline": "as §1"}, "[4]": {"system": "LN229 human glioblastoma cells", "assay": "WST cell viability assay, LN229", "format": "cell-based", "outline": "as §1"}, "LN229 cells": {"system": "LN229 cells", "assay": "Flow cytometry analysis of cell cycle and apoptosis", "format": "cell-based, human", "conditions": "for G0-G1, percentage of cells: LN229, 4 μM", "outline": "(§2)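 Cells from MD Anderson were grown in MEM with 10% FBS, penicillin-streptomycin and 1% glutamine at 37 °C, 5% CO₂. About 1 × 10⁶ cells per 10-cm plate were exposed to test compound (4 or 10 μM) for 0, 24, 48 or 72 h. Cells were spun down, PBS-washed, fixed overnight (12 h) in chilled 70% ethanol and PI-stained. Sub-G1, G0/G1, S and G2/M fractions were measured; mean ± S.D. of three experiments, untreated controls at each time.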"}, "A172 cells": {"system": "A172 cells", "assay": "Flow cytometry analysis of cell cycle and apoptosis", "format": "cell-based, human", "conditions": "for G0-G1, percentage of cells / Sub G1, percentage of cells: A172, 4 μM", "outline": "as §2"}}, "data": [{"smiles": "O=C1O[C@H]([C@@H](O)CO)C(O)=C1O", "note": "[Ascorbic acid, reference compound]", "values": [{"measurement": "Percentage of antioxidant activity (DPPH)", "setting": "[1]; 250 μM/mL", "value": "74.08 ± 0.04", "unit": "%"}, {"measurement": "Percentage of antioxidant activity (DPPH)", "setting": "[1]; 500 μM/mL", "value": "80.24 ± 0.01", "unit": "%"}, {"measurement": "Percentage of antioxidant activity (DPPH)", "setting": "[1]; 750 μM/mL", "value": "85.79 ± 0.1", "unit": "%"}, {"measurement": "Percentage of antioxidant activity (DPPH)", "setting": "[1]; 1000 μM/mL", "value": "92.059 ± 0.08", "unit": "%"}]}, {"smiles": "CCCN(C)CCc1c[nH]c2ccccc12", "note": "[MPT, Methylprophyl tryptamine, reference compound]", "values": [{"measurement": "IC50", "setting": "[2]; A172, 48 h", "value": "440 ± 130", "unit": "nM"}, {"measurement": "IC50", "setting": "[2]; A172, 72 h", "value": "430 ± 90", "unit": "nM"}, {"measurement": "IC50", "setting": "[3]; 24 h", "value": "490 ± 30", "unit": "nM"}, {"measurement": "IC50", "setting": "[3]; 48 h", "value": "470 ± 40", "unit": "nM"}, {"measurement": "IC50", "setting": "[3]; 72 h", "value": "450 ± 40", "unit": "nM"}, {"measurement": "IC50", "setting": "[4]; LN229, 24 h", "value": "448 ± 300", "unit": "nM"}, {"measurement": "IC50", "setting": "[4]; LN229, 48 h", "value": "447 ± 10", "unit": "nM"}, {"measurement": "IC50", "setting": "[4]; LN229, 72 h", "value": "440 ± 70", "unit": "nM"}]}, {"smiles": "COc1ccc(C(c2c(O)c3ccccc3oc2=O)c2c(O)c3ccccc3oc2=O)cc1", "note": "[HL, 3,3′-[(4-methoxyphenyl)methanediyl]bis(4-hydroxy-2Hchromen-2-one)]", "values": [{"measurement": "cell cycle arrest, phase", "setting": "LN229 cells; LN229", "value": "arrested at G0/G1 phase"}, {"measurement": "G0-G1, percentage of cells", "setting": "LN229 cells; 24 h", "value": 70.33, "unit": "%"}, {"measurement": "G0-G1, percentage of cells", "setting": "LN229 cells; 48 h", "value": 61.70, "unit": "%"}, {"measurement": "G0-G1, percentage of cells", "setting": "LN229 cells; 72 h", "value": 41.11, "unit": "%"}, {"measurement": "Percentage of antioxidant activity (DPPH)", "setting": "[1]; 250 μM/mL", "value": "10.37 ± 0.08", "unit": "%"}, {"measurement": "Percentage of antioxidant activity (DPPH)", "setting": "[1]; 500 μM/mL", "value": "15.12 ± 0.03", "unit": "%"}, {"measurement": "Percentage of antioxidant activity (DPPH)", "setting": "[1]; 750 μM/mL", "value": "19.41 ± 0.02", "unit": "%"}, {"measurement": "Percentage of antioxidant activity (DPPH)", "setting": "[1]; 1000 μM/mL", "value": "25.62 ± 0.07", "unit": "%"}, {"measurement": "IC50", "setting": "[2]; A172, 72 h", "value": 950, "unit": "nM"}, {"measurement": "IC50", "setting": "[2]; Homo sapiens, A 172, 24 h, A172, 24 h", "value": "2680 ± 190", "unit": "nM"}, {"measurement": "cell cycle arrest, phase", "setting": "A172 cells; A172", "value": "cell cycle arrest was caused at G0/G1 phase"}, {"measurement": "G0-G1, percentage of cells", "setting": "A172 cells; 24 h", "value": 67.66, "unit": "%"}, {"measurement": "Sub G1, percentage of cells", "setting": "A172 cells; 48 h", "value": 6.48, "unit": "%"}, {"measurement": "G0-G1, percentage of cells", "setting": "A172 cells; 72 h", "value": 59.23, "unit": "%"}, {"measurement": "Sub G1, percentage of cells", "setting": "A172 cells; 72 h", "value": 4.55, "unit": "%"}, {"measurement": "IC50", "setting": "[3]; 48 h", "value": "640 ± 60", "unit": "nM"}, {"measurement": "IC50", "setting": "[3]; Homo sapiens, Astrocyte, 24 h", "value": "3210 ± 40", "unit": "nM"}, {"measurement": "IC50", "setting": "[3]; Homo sapiens, Astrocyte, 72 h", "value": "220 ± 40", "unit": "nM"}, {"measurement": "IC50", "setting": "[4]; LN229, 24 h", "value": 9550, "unit": "nM"}, {"measurement": "IC50", "setting": "[4]; LN229, 48 h", "value": "1780 ± 50", "unit": "nM"}, {"measurement": "IC50", "setting": "[4]; LN229, 72 h", "value": "850 ± 70", "unit": "nM"}]}]}
